ChEMBL document CHEMBL1154352, “Toll-like receptor 7 selective synthetic oligoribonucleotide agonists: synthesis and structure-activity relationship studies” (J Med Chem, 2009)
Activity calls are given as the source filed them. No cut-off for these calls is given here.

Tests used:
Homo sapiens = species: Homo sapiens; assay: Ratio of human TLR7 activity to human TLR8 activity
Procedure, shortened: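 TLR7/TLR8 ratio computed from fold NF-κB (SEAP reporter) activation in HEK293 cells stably expressing human TLR7 versus TLR8, compounds at 50 μg/mL, 18 h exposure; representative of three independent experiments.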

PBMC [1] = assay: Immunomodulatory activity in human PBMC assessed as induction of IL12 at 100 ug/ml after 24 hrs; type: functional, cell-based
Procedure, shortened: (§1)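 Human PBMCs plated at 5 × 10^6 cells/mL; compounds dissolved in PBS added at various concentrations, 37 °C for 24 h. Supernatant cytokines/chemokines quantified with human Luminex multiplex kit.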

[2] = target: T1, Toll-like receptor 7 (Homo sapiens) (UniProt Q9NYK1); assay: Activation of human TLR7 expressed in HEK293XL assessed as fold induction of NF-kappaB activity at 50 ug/ml after 18 hrs by reporter gene assay relative to control
T1 sequence (whole entry): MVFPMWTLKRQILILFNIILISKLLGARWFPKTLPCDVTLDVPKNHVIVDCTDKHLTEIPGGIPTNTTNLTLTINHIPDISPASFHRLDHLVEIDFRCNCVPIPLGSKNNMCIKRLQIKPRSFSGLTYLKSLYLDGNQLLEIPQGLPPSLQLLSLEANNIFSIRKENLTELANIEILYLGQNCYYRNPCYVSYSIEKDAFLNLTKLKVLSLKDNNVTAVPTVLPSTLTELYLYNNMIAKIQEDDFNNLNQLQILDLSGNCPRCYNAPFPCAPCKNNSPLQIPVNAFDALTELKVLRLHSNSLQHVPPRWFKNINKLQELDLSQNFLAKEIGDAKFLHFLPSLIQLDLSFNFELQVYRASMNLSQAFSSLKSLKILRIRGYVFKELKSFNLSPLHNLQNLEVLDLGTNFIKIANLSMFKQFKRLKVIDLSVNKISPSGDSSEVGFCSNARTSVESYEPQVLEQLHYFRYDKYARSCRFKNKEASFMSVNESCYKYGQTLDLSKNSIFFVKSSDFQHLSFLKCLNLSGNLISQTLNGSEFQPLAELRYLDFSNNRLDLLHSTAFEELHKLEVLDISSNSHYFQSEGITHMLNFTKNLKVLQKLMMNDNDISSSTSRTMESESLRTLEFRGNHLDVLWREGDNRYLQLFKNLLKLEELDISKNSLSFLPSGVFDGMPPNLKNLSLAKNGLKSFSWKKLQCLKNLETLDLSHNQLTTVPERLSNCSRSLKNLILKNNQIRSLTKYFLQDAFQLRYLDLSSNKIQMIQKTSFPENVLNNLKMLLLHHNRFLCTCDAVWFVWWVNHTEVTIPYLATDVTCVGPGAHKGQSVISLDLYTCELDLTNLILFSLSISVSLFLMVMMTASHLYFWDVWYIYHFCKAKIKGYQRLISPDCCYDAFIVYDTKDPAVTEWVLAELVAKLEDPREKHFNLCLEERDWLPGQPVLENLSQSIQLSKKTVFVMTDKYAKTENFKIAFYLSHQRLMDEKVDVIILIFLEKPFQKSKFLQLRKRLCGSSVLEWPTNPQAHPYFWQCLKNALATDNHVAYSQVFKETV
Procedure, shortened: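 HEK293 cells stably expressing human TLR7 or TLR8, transiently transfected with SEAP reporter plasmid; medium replaced, SIMRA compounds added, 18 h incubation. Supernatant SEAP measured by QuantiBlue; expressed as fold increase in NF-κB activity over PBS control. Tabulated data at 50 μg/mL, representative of three independent experiments.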

PBMC [3] = assay: Immunomodulatory activity in human PBMC assessed as induction of TNFalpha at 100 ug/ml after 24 hrs; type: functional, cell-based; procedure, shortened: as §1
[4] = target: T2, Toll-like receptor 9 (Mus musculus) (UniProt Q9EQU3); assay: Activation of mouse TLR9 expressed in HEK293 assessed as induction of NF-kappaB activity reporter gene assay; type: cell-based
T2 sequence (whole entry): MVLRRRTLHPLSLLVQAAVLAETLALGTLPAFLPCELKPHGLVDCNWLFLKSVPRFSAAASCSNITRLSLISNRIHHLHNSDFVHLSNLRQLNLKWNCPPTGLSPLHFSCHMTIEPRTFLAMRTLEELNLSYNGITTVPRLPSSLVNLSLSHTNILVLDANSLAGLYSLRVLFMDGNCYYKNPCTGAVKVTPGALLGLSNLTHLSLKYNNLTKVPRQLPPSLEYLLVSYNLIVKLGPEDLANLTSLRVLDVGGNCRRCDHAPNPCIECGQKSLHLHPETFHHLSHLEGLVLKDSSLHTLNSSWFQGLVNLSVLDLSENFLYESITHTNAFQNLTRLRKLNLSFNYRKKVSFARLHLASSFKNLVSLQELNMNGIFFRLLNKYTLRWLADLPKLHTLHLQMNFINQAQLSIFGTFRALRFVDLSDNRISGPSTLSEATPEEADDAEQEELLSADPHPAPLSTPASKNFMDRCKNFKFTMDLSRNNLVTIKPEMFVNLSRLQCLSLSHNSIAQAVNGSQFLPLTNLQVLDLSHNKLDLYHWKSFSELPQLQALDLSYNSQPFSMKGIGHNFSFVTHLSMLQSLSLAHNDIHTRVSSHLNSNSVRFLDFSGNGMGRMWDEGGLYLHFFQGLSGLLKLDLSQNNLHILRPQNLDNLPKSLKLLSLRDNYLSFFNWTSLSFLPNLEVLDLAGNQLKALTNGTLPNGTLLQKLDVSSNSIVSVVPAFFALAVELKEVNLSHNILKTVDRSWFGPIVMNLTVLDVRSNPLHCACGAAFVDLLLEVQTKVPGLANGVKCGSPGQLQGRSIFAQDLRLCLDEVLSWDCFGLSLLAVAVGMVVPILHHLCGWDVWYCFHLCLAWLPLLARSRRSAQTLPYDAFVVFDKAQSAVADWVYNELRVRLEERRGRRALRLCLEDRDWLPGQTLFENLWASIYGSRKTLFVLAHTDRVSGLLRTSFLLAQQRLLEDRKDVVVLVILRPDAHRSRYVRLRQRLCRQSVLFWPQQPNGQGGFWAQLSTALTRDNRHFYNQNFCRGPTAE

PBMC [5] = assay: Immunomodulatory activity in human PBMC assessed as induction of IFN-alpha at 100 ug/ml after 24 hrs
Splenocyte [6] = assay: Immunomodulatory activity in C57BL/6 mouse splenocytes bearing TLR7 receptor assessed as IL6 release at 100 ug/ml after 24 hrs by ELISA; type: functional, cell-based
Procedure, shortened: (§2)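 C57BL/6 splenocytes in RPMI 1640 with 10% FBS, penicillin/streptomycin, 2 mM L-glutamine, plated at 5 × 10^6 cells/mL; compounds in PBS added, 37 °C for 24 h. Supernatant IL-12 and IL-6 by ELISA; representative of three independent experiments.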

Splenocyte [7] = assay: Immunomodulatory activity in C57BL/6 mouse splenocytes bearing TLR7 receptor assessed as IL12 release at 100 ug/ml after 24 hrs by ELISA; type: functional, cell-based; procedure, shortened: as §2

| SMILES | Ratio (Homo sapiens) | Activity (PBMC [1]) [pg/mL] | fold change (FC) [2] | Activity (PBMC [3]) [pg/mL] | Activity [4] | IFN-alpha (PBMC [5]) [pg/mL] | Activity (Splenocyte [6]) | Activity (Splenocyte [7]) |
| --- | --- | --- | --- | --- | --- | --- | --- | --- |
| Nc1ccn([C@@H]2O[C@H](COP(=O)(S)O[C@H]3[C@@H](O)[C@H](n4cnc5c(N)ncnc54)O[C@@H]3COP(=O)(S)O[C@H]3[C@@H](O)[C@H](n4cnc5c(N)ncnc54)O[C@@H]3CO)[C@@H](OP(=O)(S)OC[C@H]3O[C@@H](n4ccc(=O)[nH]c4=O)[C@H](O)[C@@H]3OP(=O)(S)OC[C@H]3O[C@@H](n4ccc5c(=O)[nH]c(N)nc54)[C@H](O)[C@@H]3OP(=O)(S)OC[C@H]3O[C@@H](n4cnc5c(N)ncnc54)[C@H](O)[C@@H]3OP(=O)(S)OC[C@H]3O[C@@H](n4cnc5c(N)ncnc54)[C@H](O)[C@@H]3OP(=O)(S)OC[C@H]3O[C@@H](n4ccc5c(=O)[nH]c(N)nc54)[C@H](O)[C@@H]3OP(=O)(S)OC[C@H]3O[C@@H](n4ccc(N)nc4=O)[C@H](O)[C@@H]3OP(=O)(S)OC[C@H]3O[C@@H](n4ccc(=O)[nH]c4=O)[C@H](O)[C@@H]3OP(=O)(S)OC[C@H]3O[C@@H](n4ccc(=O)[nH]c4=O)[C@H](O)[C@@H]3OP(=O)(S)OCC(O)COP(=O)(S)O[C@H]3[C@@H](O)[C@H](n4ccc(=O)[nH]c4=O)O[C@@H]3COP(=O)(S)O[C@H]3[C@@H](O)[C@H](n4ccc(=O)[nH]c4=O)O[C@@H]3COP(=O)(S)O[C@H]3[C@@H](O)[C@H](n4ccc(N)nc4=O)O[C@@H]3COP(=O)(S)O[C@H]3[C@@H](O)[C@H](n4ccc5c(=O)[nH]c(N)nc54)O[C@@H]3COP(=O)(S)O[C@H]3[C@@H](O)[C@H](n4cnc5c(N)ncnc54)O[C@@H]3COP(=O)(S)O[C@H]3[C@@H](O)[C@H](n4cnc5c(N)ncnc54)O[C@@H]3COP(=O)(S)O[C@H]3[C@@H](O)[C@H](n4ccc5c(=O)[nH]c(N)nc54)O[C@@H]3COP(=O)(S)O[C@H]3[C@@H](O)[C@H](n4ccc(=O)[nH]c4=O)O[C@@H]3COP(=O)(S)O[C@H]3[C@@H](O)[C@H](n4ccc(N)nc4=O)O[C@@H]3COP(=O)(S)O[C@H]3[C@@H](O)[C@H](n4cnc5c(N)ncnc54)O[C@@H]3COP(=O)(S)O[C@H]3[C@@H](O)[C@H](n4cnc5c(N)ncnc54)O[C@@H]3CO)[C@H]2O)c(=O)n1 (stereo partly specified) | 29.5 | 260 | 29.5 | 7.5 | inactive | 84.5 | Active | Active |
| Nc1ccn([C@@H]2O[C@H](COP(=O)(S)O[C@H]3[C@@H](O)[C@H](n4cnc5c(N)ncnc54)O[C@@H]3COP(=O)(S)O[C@H]3[C@@H](O)[C@H](n4cnc5c(N)ncnc54)O[C@@H]3CO)[C@@H](OP(=O)(S)OC[C@H]3O[C@@H](n4ccc(=O)[nH]c4=O)[C@H](O)[C@@H]3OP(=O)(S)OC[C@H]3O[C@@H](n4ccc5c(=O)[nH]c(N)nc54)[C@H](O)[C@@H]3OP(=O)(S)OC[C@H]3O[C@@H](n4cnc5c(N)ncnc54)[C@H](O)[C@@H]3OP(=O)(S)OC[C@H]3O[C@@H](n4cnc5c(N)ncnc54)[C@H](O)[C@@H]3OP(=O)(S)OC[C@H]3O[C@@H](n4ccc5c(=O)[nH]c(N)nc54)[C@H](O)[C@@H]3OP(=O)(S)OC[C@H]3O[C@@H](n4ccc(N)nc4=O)[C@H](O)[C@@H]3OP(=O)(S)OC[C@H]3O[C@@H](n4ccc(=O)[nH]c4=O)[C@H](O)[C@@H]3OP(=O)(S)OC[C@H]3O[C@@H](n4ccc5c(=O)[nH]c(N)nc54)[C@H](O)[C@@H]3OP(=O)(S)OCC(O)COP(=O)(S)O[C@H]3[C@@H](O)[C@H](n4ccc5c(=O)[nH]c(N)nc54)O[C@@H]3COP(=O)(S)O[C@H]3[C@@H](O)[C@H](n4ccc(=O)[nH]c4=O)O[C@@H]3COP(=O)(S)O[C@H]3[C@@H](O)[C@H](n4ccc(N)nc4=O)O[C@@H]3COP(=O)(S)O[C@H]3[C@@H](O)[C@H](n4ccc5c(=O)[nH]c(N)nc54)O[C@@H]3COP(=O)(S)O[C@H]3[C@@H](O)[C@H](n4cnc5c(N)ncnc54)O[C@@H]3COP(=O)(S)O[C@H]3[C@@H](O)[C@H](n4cnc5c(N)ncnc54)O[C@@H]3COP(=O)(S)O[C@H]3[C@@H](O)[C@H](n4ccc5c(=O)[nH]c(N)nc54)O[C@@H]3COP(=O)(S)O[C@H]3[C@@H](O)[C@H](n4ccc(=O)[nH]c4=O)O[C@@H]3COP(=O)(S)O[C@H]3[C@@H](O)[C@H](n4ccc(N)nc4=O)O[C@@H]3COP(=O)(S)O[C@H]3[C@@H](O)[C@H](n4cnc5c(N)ncnc54)O[C@@H]3COP(=O)(S)O[C@H]3[C@@H](O)[C@H](n4cnc5c(N)ncnc54)O[C@@H]3CO)[C@H]2O)c(=O)n1 (stereo partly specified) | 30.7 | 240 | 18.4 | 3.5 | inactive | 28.7 | Active | Active |
